Measurements from ChEMBL document CHEMBL1147230, “Novel oxylipin metabolites from the brown alga Eisenia bicyclis” (2003).

Assays:
Type in all cases: functional
Bacillus subtilis [1] = assay: Antibacterial activity against Bacillus subtilis after 12 hrs relative to vancomycin
Summary of the method: (§1)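 Paper disk diffusion: 0.1 mg sample loaded per disk, incubated on bouillon culture medium at 37 °C. Inhibition zone diameter measured after 12 h. Activity expressed relative to a vancomycin standard disk (0.1 mg).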

Staphylococcus aureus [2] = assay: Antibacterial activity against Staphylococcus aureus after 12 hrs relative to vancomycin; summary of the method: as §1
Bacillus subtilis [3] = assay: Antibacterial activity against Bacillus subtilis after 12 hrs
Summary of the method: (§2)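 Paper disk diffusion: 0.1 mg sample loaded per disk, incubated in bouillon culture medium at 37 °C for 12 h, then inhibition zone diameter measured. Activity expressed relative to vancomycin standard (0.1 mg per disk).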

Staphylococcus aureus [4] = assay: Antibacterial activity against Staphylococcus aureus after 12 hrs; summary of the method: as §2

Compound	Activity (Bacillus subtilis [1])	Activity (Staphylococcus aureus [2])	inhibition zone (IZ) (Bacillus subtilis [3]) [mm]	inhibition zone (IZ) (Staphylococcus aureus [4]) [mm]
CC[C@H]1O[C@@H]2[C@@H](/C=C\C/C=C\CCCCC(=O)O)[C@H]1C[C@H]2Cl	0.43	0.4		
CC[C@@H]1OC(=O)CCCC/C=C\C/C=C\[C@H]2[C@H]1C[C@@H]1O[C@H]21 [ECKLONIALACTONE A]	0.3	0.41		
CC[C@H](Cl)[C@@H]1C[C@@H]2O[C@@H]2[C@H]1/C=C\C/C=C\CCCCC(=O)O [EGREGIACHLORIDE A]	0.35	0.47		
CC[C@@H]1OC(=O)CCCC/C=C\C/C=C\[C@@H]2[C@@H](O)[C@H](Cl)C[C@H]21 [EISENIACHLORIDE A]	0.36	0.38		
CC[C@@H]1OC(=O)CCCCCCC/C=C\[C@@H]2[C@@H](O)[C@H](Cl)C[C@H]21 [EISENIACHLORIDE B]	0.31	0.53		
CC[C@@H]1OC(=O)CCC/C=C\C/C=C\C/C=C\[C@@H]2[C@@H](O)[C@H](Cl)C[C@H]21 [EISENIACHLORIDE C]	0.29	0.34		
CC[C@@H]1OC(=O)CCCCCCC/C=C\[C@@H]2[C@@H](O)[C@H](I)C[C@H]21 [EISENIAIODIDE B]	0.28	0.47		
CN[C@H](CC(C)C)C(=O)N[C@H]1C(=O)N[C@@H](CC(N)=O)C(=O)N[C@H]2C(=O)N[C@H]3C(=O)N[C@H](C(=O)N[C@H](C(=O)O)c4cc(O)cc(O)c4-c4cc3ccc4O)[C@H](O)c3ccc(c(Cl)c3)Oc3cc2cc(c3O[C@@H]2O[C@H](CO)[C@@H](O)[C@H](O)[C@H]2O[C@H]2C[C@](C)(N)[C@H](O)[C@H](C)O2)Oc2ccc(cc2Cl)[C@H]1O [VANCOMYCIN]	1	1	26.8	34.6
